SMILES strings stand for the structures. Values after ≈ are worked out from the molar mass of the structure shown.

A word on the IC50: it is the midpoint of a concentration-inhibition curve. For orientation: EC50 means the concentration needed to bring the measured effect to its halfway point. Broadly, the CC50 is the concentration that lowers cell viability or growth by half. As usually defined, the half-life is how long it takes for the measured level to halve. Broadly, the clearance is a measure of how efficiently the substance is removed, as volume per time. As a reminder, the Papp A→B is how fast a substance crosses the layer from the apical side. For orientation: Papp B→A means the apparent permeability from the basolateral to the apical side of a cell layer. Broadly, the efflux ratio is the permeability from basolateral to apical divided by that in the opposite direction, in the common usage. One may read the Tmax as the time from dosing to the highest level. What is called Cmax is the highest concentration seen after dosing. The term bioavailability denotes dose-corrected exposure relative to a reference, in per cent.

The target in one data set is Fusion glycoprotein F0 (Human respiratory syncytial virus A (strain A2), UniProt P03420). Description: Inhibition of Respiratory syncytial virus fusion protein. In a few lines: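 293T cells cotransfected with codon-optimized RSV A2 F plasmid and a GAL4-responsive luciferase reporter, mixed after 24 h with a second 293T population expressing GAL4-NF-κB transactivator. Threefold serial compound dilutions present during mixing; F-mediated fusion read as luciferase after 24 h. IC₅₀ averaged over at least two testing occasions.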
Sequence of Fusion glycoprotein F0 (P03420 26-109 limits assumed): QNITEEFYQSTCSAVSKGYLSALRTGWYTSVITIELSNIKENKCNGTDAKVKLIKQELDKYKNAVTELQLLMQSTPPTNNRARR
Sequence of Fusion glycoprotein F0 (P03420 137-574 limits assumed): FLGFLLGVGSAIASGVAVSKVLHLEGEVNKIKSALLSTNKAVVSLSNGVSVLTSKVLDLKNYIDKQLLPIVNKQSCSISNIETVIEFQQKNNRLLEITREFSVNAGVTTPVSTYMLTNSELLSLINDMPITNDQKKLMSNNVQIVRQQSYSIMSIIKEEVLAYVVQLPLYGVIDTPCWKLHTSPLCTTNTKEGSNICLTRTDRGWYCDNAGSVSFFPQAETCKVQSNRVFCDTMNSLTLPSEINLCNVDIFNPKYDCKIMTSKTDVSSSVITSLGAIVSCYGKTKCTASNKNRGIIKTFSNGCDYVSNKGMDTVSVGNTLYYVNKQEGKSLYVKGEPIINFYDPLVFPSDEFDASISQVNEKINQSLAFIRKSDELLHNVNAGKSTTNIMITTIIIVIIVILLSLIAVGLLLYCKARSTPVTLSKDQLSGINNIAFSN

Data set [1] relates to Human orthopneumovirus. Put plainly: Antiviral activity against Respiratory syncytial virus A2 by Plaque reduction assay. Type of data set: functional, organism-based. In outline: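 Vero cells were infected with RSV A2 for 48 h with compound at 0.01 nM to 100 μM. Plaques were detected by immunostaining. Values are the average of at least two testing occasions.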
For orientation: Plaque reduction counts the foci of infection that form in a cell layer.

The test system of data set [2] is Human orthopneumovirus. Put plainly: Antiviral activity against Respiratory syncytial virus A2 infected in African green monkey Vero cells by Plaque reduction assay. Type of data set: functional, organism-based.
Data set [3] can be described thus: Cytotoxicity against African green monkey Vero cells by MTT assay. Type of data set: cell-based. The conditions noted are these: chlorocebus sabaeus. In a few lines:
(§1)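 Viability was assessed by MTT after culture with compound at 0.01 nM to 100 μM, run in parallel with plaque reduction assays. Values are the average of at least two testing occasions.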
In general terms: Tetrazolium assays rely on reduction of a dye to a coloured formazan, in cell work by metabolically active cells.

Data set [4] has as its system Human orthopneumovirus. Put plainly: Antiviral activity against Respiratory syncytial virus A2 infected in human Hep2 cells by Plaque reduction assay. The class given is functional, organism-based. The note with it: A2, HEp-2. In outline:
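Hep2 cells were infected with RSV strain A2 in the presence of compound. Plaques were detected by immunostaining after 48 h. Values are the average of at least two testing occasions.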

A short description of data set [5]: Cytotoxicity against human Hep2 cells. Type of data set: cell-based. The conditions noted are these: HEp-2 cells. In a few lines:
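Hep2 cells were cultured in parallel with the plaque assays at compound concentrations of 0.01 nM to 100 μM. Viability was read by MTT, CellTox green or CellTiter-Glo.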

Data set [6] can be described thus: Cytotoxicity against human HepG2 cells by MTT assay. The class given is cell-based. In a few lines: as §1
A short description of data set [7]: Intrinsic clearance in Sprague-Dawley rat liver microsomes preincubated followed by NADPH addition and measured up to 45 mins by LC-MS/MS analysis. The class given is ADME, Microsome. A general note: Microsomes from liver hold many membrane-bound enzymes, among them those of drug oxidation.
Data set [8] in a line: Intrinsic clearance in Beagle dog liver microsomes preincubated followed by NADPH addition and measured up to 45 mins by LC-MS/MS analysis. Type of data set: ADME, Canis lupus familiaris, Microsome.
Data set [9] can be described thus: Intrinsic clearance in human liver microsomes preincubated followed by NADPH addition and measured up to 45 mins by LC-MS/MS analysis. The class given is ADME, Microsome.
A short description of data set [10]: Half life in Sprague-Dawley rat liver microsomes preincubated followed by NADPH addition and measured up to 45 mins by LC-MS/MS analysis. The class given is ADME, Microsome.
Data set [11] in a line: Half life in Beagle dog liver microsomes preincubated followed by NADPH addition and measured up to 45 mins by LC-MS/MS analysis.
Data set [12] can be described thus: Half life in human liver microsomes preincubated followed by NADPH addition and measured up to 45 mins by LC-MS/MS analysis. Type of data set: ADME, Microsome.
A short description of data set [13]: Clearance in CD1 mouse at 1 mg/kg, iv measured after 0.083 to 24 hrs by UHPLC-TOF method. The class given is ADME, organism-based. The conditions noted are these: in vivo, time 0.083-24 hrs.
Data set [14] can be described thus: Volume of distribution at steady state in CD1 mouse at 1 mg/kg, iv measured after 0.083 to 24 hrs by UHPLC-TOF method. The class given is ADME, organism-based. The note with it: in vivo, time 0.083-24 hrs, read-out: Vdss. In a few lines:
(§2)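 Male CD-1 mice, acclimatized and individually housed, dosed IV and PO as amorphous-solid suspension. Terminal cardiac-puncture blood into heparinized tubes on wet ice, centrifuged at 4 °C within 15 min; plasma snap-frozen at −20 °C. IV arm sampled 2 min–24 h, oral arm 5 min–24 h. Plasma analysed by UHPLC-quadrupole-TOF MS.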

Data set [15] can be described thus: Thermodynamic solubility in PBS at 1 to 100 uM at pH 7.4 by HPLC-UV method. Type of data set: physicochemical. The conditions noted are these: dose 1-100 µM, read-out: Therm_solubility.
Data set [16] is described as follows: Apparent permeability across apical to basolateral side in MDCK-MDR1 cells at 10 uM measured at 60 mins by LC-MS/MS analysis. Type of data set: ADME, cell-based, Canis lupus familiaris. The conditions noted are these: dog, MDCK-MDR1.
The nature of data set [17]: Apparent permeability across basolateral side to apical side in MDCK-MDR1 cells at 10 uM measured at 60 mins by LC-MS/MS analysis. The class given is ADME, cell-based, Canis lupus familiaris. The conditions noted are these: dog.
Data set [18] is described as follows: Efflux ratio of apparent permeability in MDCK-MDR1 cells at 10 uM measured at 60 mins by LC-MS/MS analysis. The class given is ADME, cell-based, Canis lupus familiaris. The note with it: dog, MDCK-MDR1.
Data set [19] is described as follows: Half life in CD1 mouse at 10 mg/kg, po measured after 0.083 to 24 hrs by UHPLC-TOF method. The class given is ADME, organism-based. The note with it: in vivo, time 0.083-24 hrs.
Data set [20] can be described thus: Tmax in CD1 mouse at 10 mg/kg, po measured after 0.083 to 24 hrs by UHPLC-TOF method. Type of data set: ADME, organism-based. The conditions noted are these: in vivo, time 0.083-24 hrs. In outline:
as §2

Data set [21] can be described thus: Cmax in CD1 mouse at 10 mg/kg, po measured after 0.083 to 24 hrs by UHPLC-TOF method. Type of data set: ADME, organism-based. Also on record: route oral, time 0.083-24 hrs, dose 10 mg/kg. The note with it: in vivo.
Data set [22] can be described thus: Oral bioavailability in CD1 mouse at 10 mg/kg measured after 0.03 to 24 hrs by UHPLC-TOF method. The class given is ADME, organism-based. The note with it: in vivo, time 0.03-24 hrs. In a few lines: as §2
For data set [23], the system named is Human orthopneumovirus. Put plainly: Antiviral activity against Respiratory syncytial virus A2 infected in human Huh7 cells by Plaque reduction assay. The class given is functional, organism-based. The note with it: A2, Huh-7. In outline:
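Huh-7 cells were infected with RSV strain A2 in the presence of compound. Values are the average of at least two testing occasions.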

On Fusion glycoprotein F0, `CC(=O)N1CC2(C1)C(=O)N(Cc1nc3cc(CN)ccc3n1CCC(C)C)c1ccccc12` gave an IC50 of 1.1 nM. In the data set with Human orthopneumovirus [1], this compound returned an EC50 of 2.2 nM.

For `O=C1N(Cc2nc3ccccc3n2CCCC(F)(F)F)c2cc(F)ccc2C12CC2`, a half-maximal effect with Human orthopneumovirus [2] (EC50) was put at 17.9 nM. Moreover, in [3], the CC50 is more than 25 µM.

`CC(=O)NCc1ccc2c(c1)nc(CN1C(=O)C3(CC3)c3ccc(F)cc31)n2CCCC(F)(F)F` returned an EC50 in the data set on Human orthopneumovirus [4] of 107 nM. In data set [5], this compound registered a CC50 of more than 20 µM.

Consider `CS(=O)(=O)c1ccc2c(c1)nc(CN1C(=O)C3(CC3)c3ccc(F)cc31)n2CCCC(F)(F)F`, for which the EC50 with Human orthopneumovirus [2] was determined as 3640 nM. Also, the CC50 in data set [6] was more than 25 µM.

Compound `CC(C)CCn1c(CN2C(=O)C3(CC3)c3cccc(Cl)c32)nc2cc(CN)ccc21` had a concentration for a half-maximal effect (EC50) in the data set with Human orthopneumovirus [2] of 2380 nM. The CC50 in [3] turned out to be 21.7 µM.

`CC(C)CCn1c(CN2C(=O)C3(CC3)c3ccc(Cl)cc32)nc2cc(CN)ccc21` gave an EC50 in the data set with Human orthopneumovirus [2] of 6.7 nM. This compound also gave a CC50 in data set [3] of 4.5 µM.

In turn, `CC(C)CCn1c(CN2C(=O)C3(CCC3)c3ccccc32)nc2cc(CN)ccc21` registered an EC50 in the data set with Human orthopneumovirus [2] of 240 nM. Also, it took 13.8 µM to reach half-maximal cytotoxicity in data set [3] (CC50).

With `NCc1ccc2c(c1)nc(CN1C(=O)C3(CC3)c3ccc(F)cc31)n2C1CCC(O)CC1` (configuration not stated), the Microsomal intrinsic clearance in data set [7] was determined as 9.4 µL/min. For the same compound, the intrinsic clearance in data set [8] was 5.02 µL/min. Moreover, the “intrinsic clearance (CLint)” value in [9] came out at 4.6 µL/min. For the same compound, the half-life is 147 min in data set [10], 276 min in [11], 300 min in [12] and 54 min in data set [19]. Moreover, the clearance in data set [13] worked out at 82.7 mL/min/kg. Also, the Vd in data set [14] was determined as 3.8 L/kg. In addition, the solubility thermodynamic in data set [15] was found to be 313 µM (≈ 136 µg/mL). Besides, the Papp A→B at 1 h, 10 µM in [16] amounted to 0.1 ×10⁻⁶ cm/s. In addition, the Papp B→A at 1 h, 10 µM in data set [17] was 2.8 ×10⁻⁶ cm/s. Moreover, the efflux ratio at 1 h, 10 µM in data set [18] came out at 21. Besides, the CC50 in data set [6] is more than 25 µM. Also, the Tmax in data set [20] came to 6 min. In data set [21], this compound returned a Cmax of 47.8 ng/mL. In addition, the bioavailability in data set [22] was 4.4%. The compound also had an EC50 in the data set with Human orthopneumovirus [23] of 1.6 nM.

As to `CC(C)CCn1c(CN2C(=O)C3(CC3)c3cc(Cl)ccc32)nc2cc(CN)ccc21`, the midpoint of the response in the data set on Human orthopneumovirus [2], the EC50, lay at 25.4 nM. The CC50 in [3] came out at 0.71 µM.

In the case of `O=C(O)c1ccc2c(c1)nc(CN1C(=O)C3(CC3)c3ccc(F)cc31)n2CCCC(F)(F)F`, a half-maximal effect with Human orthopneumovirus [2] (EC50) was put at 10200 nM. Also, the CC50 in data set [6] was more than 25 µM.

At Fusion glycoprotein F0, `CC(C)CCn1c(CN2C(=O)C3(CCOCC3)c3ccccc32)nc2cc(CN)ccc21` gave an IC50 of 0.69 nM. In the data set on Human orthopneumovirus [1], this compound yielded an EC50 of 3.4 nM.

Turning to `CCNC(=N)c1ccc2c(c1)nc(CN1C(=O)C3(CC3)c3ccc(F)cc31)n2CCCC(F)(F)F`, the EC50 in the data set on Human orthopneumovirus [2] was found to be 454 nM. In data set [6], this compound displayed a CC50 of more than 25 µM.

Take `CC(C)CCn1c(CN2C(=O)C3(CCCC3)Cc3ccccc32)nc2cc(CN)ccc21`: the EC50 with Human orthopneumovirus [2] was 14000 nM. Further, the CC50 in data set [3] came out at 11.5 µM.

Source of the values: ChEMBL document CHEMBL4825662 (J Med Chem, 2021).
